pIC50: −log10 of the molar value.
How the values were obtained:
[1] = Cytotoxicity against human SH-SY5Y cells assessed as cell viability after 48 hrs; format: functional, cell-based
Paracentrotus lividus [2] = experiment: Antimitotic activity against sea urchin embryo free-swimming blastula model assessed as embryo spinning compound treated at 8 to 10 hrs post-fertilization measured after 0.25 to 20 hrs; format: functional, Blastula stage
Paracentrotus lividus [3] = experiment: Antimitotic activity against sea urchin embryo model assessed as cleavage arrest of fertilized egg compound treated at 8 to 20 mins post-fertilization and 45 to 55 mins prior to first mitotic cycle completion measured 2.5 to 5.5 hrs post-fertilization; format: functional
Outline: (§1)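 Fertilized eggs are exposed 8–20 min after fertilization to 2-fold decreasing concentrations. Stocks are 10 mM in DMSO, then diluted 10-fold in 95% EtOH; final DMSO is at most 0.05% and EtOH at most 1%. Embryos are kept as a monolayer, up to 2000 embryos/mL, in filtered seawater at room temperature. The value is the threshold concentration giving cleavage alteration, embryo death before hatching or full mitotic arrest. Duplicates were run.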

Paracentrotus lividus [4] = experiment: Antimitotic activity against sea urchin embryo model assessed as cleavage alteration of fertilized egg compound treated at 8 to 20 mins post-fertilization and 45 to 55 mins prior to first mitotic cycle completion measured 2.5 to 5.5 hrs post-fertilization; format: functional; outline: as §1

COc1ccc(-n2nncc2-c2cc(OC)c(OC)c(OC)c2)cc1
pIC50 [1]: < 6.00
EC (Paracentrotus lividus [2]): >4 µM
EC (Paracentrotus lividus [3]): 4 µM
EC (Paracentrotus lividus [4]): 1 µM

Reference: ChEMBL document CHEMBL3102739, “Synthesis and antiproliferative activity of conformationally restricted 1,2,3-triazole analogues of combretastatins in the sea urchin embryo model and against human cancer cell lines” (Bioorg Med Chem, 2014)
